The values that follow come from ChEMBL document CHEMBL1155338, “Antioxidant and antibacterial studies of arylazopyrazoles and arylhydrazonopyrazolones containing coumarin moiety” (2009).

Structures are written as SMILES. Active and inactive are the calls of the source. The calls are words filed in the database; no cut-off is given here.

In the first experiment the test system is Radical scavenging activity. Kind of experiment: Antioxidant activity assessed as DPPH radical scavenging after 30 mins. The experiment is classed as functional. Details: concentration or dose not given beside the values. The method, boiled down: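 Compound in methanol mixed 1:1 with methanolic DPPH, both 0.2 mM stocks, giving 0.1 mM each final. Shaken, left 30 min, then A517 read. % scavenging = [(Ab + As) − Am]/Ab × 100, where Ab is DPPH alone, As is compound alone and Am is the mixture. Ascorbic acid reference. Three replicates, averaged.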
On the technique in general: DPPH is a stable violet radical that fades when it is reduced.
`CC1=NN(C(=O)COc2ccc3c(C)cc(=O)oc3c2)C(=O)/C1=N/Nc1ccccc1C(=O)O`: the Activity was found to be 20%.
`O=C1O[C@H]([C@@H](O)CO)C(O)=C1O`: the Activity came out at 96%.
For `O=C(O)c1cn(C2CC2)c2cc(N3CCNCC3)c(F)cc2c1=O` [CIPROFLOXACIN], the result was inactive.
For the compound `Cc1nn(C(=O)COc2ccc3c(C)cc(=O)oc3c2)c(C)c1/N=N/c1ccc(C(=O)O)cc1`, the Activity is 32%.
The same measure, in the same setting: with `Cc1nn(C(=O)COc2ccc3c(C)cc(=O)oc3c2)c(C)c1/N=N/c1ccc(Br)cc1` the figure was 55%; with `Cc1ccc(/N=N/c2c(C)nn(C(=O)COc3ccc4c(C)cc(=O)oc4c3)c2C)c(C)c1`, 24%.
The same measure, in the same setting: in the case of `CC1=NN(C(=O)COc2ccc3c(C)cc(=O)oc3c2)C(=O)/C1=N/Nc1cccc([N+](=O)[O-])c1` it was 69%; in that of `Cc1nn(C(=O)COc2ccc3c(C)cc(=O)oc3c2)c(C)c1/N=N/c1ccc(Cl)cc1`, 32%.
With `CC1=NN(C(=O)COc2ccc3c(C)cc(=O)oc3c2)C(=O)/C1=N/Nc1ccc(C(=O)O)cc1`, the result was inactive.
As to `Cc1nn(C(=O)COc2ccc3c(C)cc(=O)oc3c2)c(C)c1/N=N/c1ccc([N+](=O)[O-])cc1`, the Activity was 32%.
In the case of `Cc1nn(C(=O)COc2ccc3c(C)cc(=O)oc3c2)c(C)c1/N=N/c1ccccc1C(=O)O`, the Activity stood at 28%.
For `Cc1nn(C(=O)COc2ccc3c(C)cc(=O)oc3c2)c(C)c1/N=N/c1cccc([N+](=O)[O-])c1`, the Activity was found to be 38%.
In the case of `CC1=NN(C(=O)COc2ccc3c(C)cc(=O)oc3c2)C(=O)/C1=N/Nc1ccc([N+](=O)[O-])cc1`, the Activity is 31%.
The same measure, in the same setting: with `CC1=NN(C(=O)COc2ccc3c(C)cc(=O)oc3c2)C(=O)/C1=N/Nc1ccc(Cl)cc1` the figure was 53%.
Take `CC1=NN(C(=O)COc2ccc3c(C)cc(=O)oc3c2)C(=O)/C1=N/Nc1ccc(C)cc1C`: the Activity came out at 57%.
Same read-out and setting: in the case of `CC1=NN(C(=O)COc2ccc3c(C)cc(=O)oc3c2)C(=O)/C1=N/Nc1ccc(Br)cc1` it was “inactive”.

The test system of another experiment is Bacillus subtilis. Kind of experiment: Antimicrobial activity against Bacillus subtilis NCIM 2010 after 24 hrs by disk diffusion method. The experiment is classed as functional. The method, boiled down: (§1)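 Disc diffusion on nutrient agar. Plates were swabbed evenly with a standard inoculum ([…] c.f.u./ml, 0.5 McFarland). 6.25 mm filter-paper discs were dry-heat sterilized (140 °C, 1 h), soaked in test compound at 250 mcg/disc, and placed on the agar. Solvent, growth and ciprofloxacin controls were included. Plates were incubated inverted 24 h at 37 °C and inhibition zones measured.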
In the case of `CC1=NN(C(=O)COc2ccc3c(C)cc(=O)oc3c2)C(=O)/C1=N/Nc1ccccc1C(=O)O`, the “inhibition zone (IZ)” value was 26.7 mm.
As to `O=C1O[C@H]([C@@H](O)CO)C(O)=C1O`, the “inhibition zone (IZ)” value was “inactive”.
The same measure, in the same setting: in the case of `O=C(O)c1cn(C2CC2)c2cc(N3CCNCC3)c(F)cc2c1=O` [CIPROFLOXACIN] it was 33.7 mm.
Same read-out and setting: in the case of `Cc1nn(C(=O)COc2ccc3c(C)cc(=O)oc3c2)c(C)c1/N=N/c1ccc(C(=O)O)cc1` it was “inactive”.
Still for that read-out and setting: with `Cc1nn(C(=O)COc2ccc3c(C)cc(=O)oc3c2)c(C)c1/N=N/c1ccc(Br)cc1` the figure was 27 mm; with `Cc1ccc(/N=N/c2c(C)nn(C(=O)COc3ccc4c(C)cc(=O)oc4c3)c2C)c(C)c1`, “inactive”.
Regarding `CC1=NN(C(=O)COc2ccc3c(C)cc(=O)oc3c2)C(=O)/C1=N/Nc1cccc([N+](=O)[O-])c1`, the “inhibition zone (IZ)” value was “inactive”.
Still for that read-out and setting: in the case of `Cc1nn(C(=O)COc2ccc3c(C)cc(=O)oc3c2)c(C)c1/N=N/c1ccc(Cl)cc1` it was “inactive”.
With `CC1=NN(C(=O)COc2ccc3c(C)cc(=O)oc3c2)C(=O)/C1=N/Nc1ccc(C(=O)O)cc1`, the “inhibition zone (IZ)” value was “inactive”.
For the compound `Cc1nn(C(=O)COc2ccc3c(C)cc(=O)oc3c2)c(C)c1/N=N/c1ccc([N+](=O)[O-])cc1`, the “inhibition zone (IZ)” value was “inactive”.
The same measure, in the same setting: in the case of `Cc1nn(C(=O)COc2ccc3c(C)cc(=O)oc3c2)c(C)c1/N=N/c1ccccc1C(=O)O` it was 16.7 mm.
Take `Cc1nn(C(=O)COc2ccc3c(C)cc(=O)oc3c2)c(C)c1/N=N/c1cccc([N+](=O)[O-])c1`: the “inhibition zone (IZ)” value was “inactive”.
On the same count and under the same terms, in the case of `CC1=NN(C(=O)COc2ccc3c(C)cc(=O)oc3c2)C(=O)/C1=N/Nc1ccc([N+](=O)[O-])cc1` it was “inactive”; in that of `CC1=NN(C(=O)COc2ccc3c(C)cc(=O)oc3c2)C(=O)/C1=N/Nc1ccc(Cl)cc1`, 24.3 mm.
For `CC1=NN(C(=O)COc2ccc3c(C)cc(=O)oc3c2)C(=O)/C1=N/Nc1ccc(C)cc1C`, the “inhibition zone (IZ)” value is “inactive”.
The same measure, in the same setting: with `CC1=NN(C(=O)COc2ccc3c(C)cc(=O)oc3c2)C(=O)/C1=N/Nc1ccc(Br)cc1` the figure was 14 mm.

In another experiment the test system is Staphylococcus aureus. The experiment in a line: Antimicrobial activity against Staphylococcus aureus NCIM 5021 after 24 hrs by disk diffusion method. The experiment is classed as functional. The method, boiled down: as §1
On the technique in general: Agar diffusion results depend on both activity and mobility in agar.
Take `CC1=NN(C(=O)COc2ccc3c(C)cc(=O)oc3c2)C(=O)/C1=N/Nc1ccccc1C(=O)O`: the “inhibition zone (IZ)” value turned out to be 12.3 mm.
Regarding `O=C1O[C@H]([C@@H](O)CO)C(O)=C1O`, the “inhibition zone (IZ)” value was “inactive”.
On the same count and under the same terms, with `O=C(O)c1cn(C2CC2)c2cc(N3CCNCC3)c(F)cc2c1=O` [CIPROFLOXACIN] the figure was 30 mm; with `Cc1nn(C(=O)COc2ccc3c(C)cc(=O)oc3c2)c(C)c1/N=N/c1ccc(C(=O)O)cc1`, “inactive”.
Turning to `Cc1nn(C(=O)COc2ccc3c(C)cc(=O)oc3c2)c(C)c1/N=N/c1ccc(Br)cc1`, the “inhibition zone (IZ)” value is recorded as 12.7 mm.
The same measure, in the same setting: in the case of `Cc1ccc(/N=N/c2c(C)nn(C(=O)COc3ccc4c(C)cc(=O)oc4c3)c2C)c(C)c1` it was “inactive”; in that of `CC1=NN(C(=O)COc2ccc3c(C)cc(=O)oc3c2)C(=O)/C1=N/Nc1cccc([N+](=O)[O-])c1`, “inactive”.
The same measure, in the same setting: in the case of `Cc1nn(C(=O)COc2ccc3c(C)cc(=O)oc3c2)c(C)c1/N=N/c1ccc(Cl)cc1` it was “inactive”.
The same measure, in the same setting: with `CC1=NN(C(=O)COc2ccc3c(C)cc(=O)oc3c2)C(=O)/C1=N/Nc1ccc(C(=O)O)cc1` the entry was “inactive”; with `Cc1nn(C(=O)COc2ccc3c(C)cc(=O)oc3c2)c(C)c1/N=N/c1ccc([N+](=O)[O-])cc1`, “inactive”; with `Cc1nn(C(=O)COc2ccc3c(C)cc(=O)oc3c2)c(C)c1/N=N/c1ccccc1C(=O)O`, “inactive”.
Consider `Cc1nn(C(=O)COc2ccc3c(C)cc(=O)oc3c2)c(C)c1/N=N/c1cccc([N+](=O)[O-])c1`, for which the “inhibition zone (IZ)” value was “inactive”.
On the same count and under the same terms, with `CC1=NN(C(=O)COc2ccc3c(C)cc(=O)oc3c2)C(=O)/C1=N/Nc1ccc([N+](=O)[O-])cc1` the entry was “inactive”; with `CC1=NN(C(=O)COc2ccc3c(C)cc(=O)oc3c2)C(=O)/C1=N/Nc1ccc(Cl)cc1`, 11.3 mm; with `CC1=NN(C(=O)COc2ccc3c(C)cc(=O)oc3c2)C(=O)/C1=N/Nc1ccc(C)cc1C`, “inactive”.
Consider `CC1=NN(C(=O)COc2ccc3c(C)cc(=O)oc3c2)C(=O)/C1=N/Nc1ccc(Br)cc1`, for which the “inhibition zone (IZ)” value is 13.7 mm.
